Experimental findings from ChEMBL document CHEMBL1129751, “2-Iminopiperidine and other 2-iminoazaheterocycles as potent inhibitors of human nitric oxide synthase isoforms” (J Med Chem, 1996) are described below.

Assay [1] has as its target T1, Nitric oxide synthase 3 (Homo sapiens, UniProt P29474).
T1 sequence (P29474 whole entry): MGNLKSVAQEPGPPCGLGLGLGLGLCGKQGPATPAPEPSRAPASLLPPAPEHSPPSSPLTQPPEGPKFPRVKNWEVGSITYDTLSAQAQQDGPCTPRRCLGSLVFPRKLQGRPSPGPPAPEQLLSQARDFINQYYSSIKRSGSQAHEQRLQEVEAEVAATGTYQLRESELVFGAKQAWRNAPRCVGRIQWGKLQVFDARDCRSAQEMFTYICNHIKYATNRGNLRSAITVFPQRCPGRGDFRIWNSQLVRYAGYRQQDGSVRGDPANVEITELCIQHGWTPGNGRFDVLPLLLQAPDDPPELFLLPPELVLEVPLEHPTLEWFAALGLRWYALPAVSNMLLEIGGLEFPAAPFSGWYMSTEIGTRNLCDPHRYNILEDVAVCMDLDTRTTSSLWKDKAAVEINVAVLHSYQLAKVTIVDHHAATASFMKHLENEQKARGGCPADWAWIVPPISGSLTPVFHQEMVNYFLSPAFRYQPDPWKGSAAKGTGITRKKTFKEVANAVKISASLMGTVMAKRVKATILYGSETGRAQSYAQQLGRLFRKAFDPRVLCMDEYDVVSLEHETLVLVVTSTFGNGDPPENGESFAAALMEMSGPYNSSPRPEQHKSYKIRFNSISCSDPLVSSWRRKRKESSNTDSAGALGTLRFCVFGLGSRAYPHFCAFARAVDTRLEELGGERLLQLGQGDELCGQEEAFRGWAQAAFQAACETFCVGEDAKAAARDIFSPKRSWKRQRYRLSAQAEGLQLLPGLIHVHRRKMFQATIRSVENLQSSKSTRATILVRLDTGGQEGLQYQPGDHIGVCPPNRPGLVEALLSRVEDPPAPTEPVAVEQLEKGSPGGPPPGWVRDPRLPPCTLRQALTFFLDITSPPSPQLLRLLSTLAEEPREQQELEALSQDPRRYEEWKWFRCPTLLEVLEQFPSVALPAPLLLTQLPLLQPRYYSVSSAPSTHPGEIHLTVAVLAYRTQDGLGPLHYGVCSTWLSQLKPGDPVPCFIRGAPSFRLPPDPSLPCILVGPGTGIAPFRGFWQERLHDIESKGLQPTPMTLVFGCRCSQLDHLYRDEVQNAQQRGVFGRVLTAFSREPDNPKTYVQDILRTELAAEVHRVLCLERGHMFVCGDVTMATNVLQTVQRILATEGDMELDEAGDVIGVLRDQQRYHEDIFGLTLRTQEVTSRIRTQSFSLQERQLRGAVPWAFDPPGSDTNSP
The experiment in a line: Inhibitory activity against human Endothelial nitric oxide synthase. An outline of the steps:
(§1)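 Recombinant human enzymes expressed in Sf9 cells by baculovirus and partially purified on DEAE-Sepharose from soluble extracts. Assay in 50 mM Tris pH 7.6 with BSA, DTT, CaCl2, FAD, tetrahydrobiopterin, NADPH, 30 µM final L-arginine with L-[2,3-3H]arginine. Endothelial form also given 40 nM calmodulin. 15 min at 37 °C, stopped with EGTA buffer. [3H]citrulline isolated on cation exchange and counted. IC50 from eight concentrations, at least duplicate.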

Assay [2] is described as follows: Selectivity is defined as the ratio of the IC50(hecNOS) to IC50(hiNOS). The method in brief: (§2)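 Ratio of IC50 for the endothelial or neuronal isoform to IC50 for the inducible isoform. All three recombinant human enzymes were assayed by [3H]arginine-to-[3H]citrulline conversion at 30 µM final L-arginine, 37 °C for 15 min. Both constitutive isoforms had 40 nM calmodulin. Each compound tested at eight concentrations.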

Assay [3] can be described thus: Selectivity is defined as the ratio of the IC50(hncNOS) to IC50(hiNOS). The method in brief: as §2
The target in assay [4] is Nitric oxide synthase, inducible (Homo sapiens, UniProt P35228). The experiment in a line: Inhibitory activity against human inducible nitric oxide synthase. The method in brief:
as §1

Assay [5] addresses Nitric oxide synthase 1 (Homo sapiens, UniProt P29475). Nature of the assay: Inhibitory activity against human Neuronal nitric oxide synthase.

pIC50: −log10 of the molar value.

Chain of Nitric oxide synthase 1 (P29475 whole entry): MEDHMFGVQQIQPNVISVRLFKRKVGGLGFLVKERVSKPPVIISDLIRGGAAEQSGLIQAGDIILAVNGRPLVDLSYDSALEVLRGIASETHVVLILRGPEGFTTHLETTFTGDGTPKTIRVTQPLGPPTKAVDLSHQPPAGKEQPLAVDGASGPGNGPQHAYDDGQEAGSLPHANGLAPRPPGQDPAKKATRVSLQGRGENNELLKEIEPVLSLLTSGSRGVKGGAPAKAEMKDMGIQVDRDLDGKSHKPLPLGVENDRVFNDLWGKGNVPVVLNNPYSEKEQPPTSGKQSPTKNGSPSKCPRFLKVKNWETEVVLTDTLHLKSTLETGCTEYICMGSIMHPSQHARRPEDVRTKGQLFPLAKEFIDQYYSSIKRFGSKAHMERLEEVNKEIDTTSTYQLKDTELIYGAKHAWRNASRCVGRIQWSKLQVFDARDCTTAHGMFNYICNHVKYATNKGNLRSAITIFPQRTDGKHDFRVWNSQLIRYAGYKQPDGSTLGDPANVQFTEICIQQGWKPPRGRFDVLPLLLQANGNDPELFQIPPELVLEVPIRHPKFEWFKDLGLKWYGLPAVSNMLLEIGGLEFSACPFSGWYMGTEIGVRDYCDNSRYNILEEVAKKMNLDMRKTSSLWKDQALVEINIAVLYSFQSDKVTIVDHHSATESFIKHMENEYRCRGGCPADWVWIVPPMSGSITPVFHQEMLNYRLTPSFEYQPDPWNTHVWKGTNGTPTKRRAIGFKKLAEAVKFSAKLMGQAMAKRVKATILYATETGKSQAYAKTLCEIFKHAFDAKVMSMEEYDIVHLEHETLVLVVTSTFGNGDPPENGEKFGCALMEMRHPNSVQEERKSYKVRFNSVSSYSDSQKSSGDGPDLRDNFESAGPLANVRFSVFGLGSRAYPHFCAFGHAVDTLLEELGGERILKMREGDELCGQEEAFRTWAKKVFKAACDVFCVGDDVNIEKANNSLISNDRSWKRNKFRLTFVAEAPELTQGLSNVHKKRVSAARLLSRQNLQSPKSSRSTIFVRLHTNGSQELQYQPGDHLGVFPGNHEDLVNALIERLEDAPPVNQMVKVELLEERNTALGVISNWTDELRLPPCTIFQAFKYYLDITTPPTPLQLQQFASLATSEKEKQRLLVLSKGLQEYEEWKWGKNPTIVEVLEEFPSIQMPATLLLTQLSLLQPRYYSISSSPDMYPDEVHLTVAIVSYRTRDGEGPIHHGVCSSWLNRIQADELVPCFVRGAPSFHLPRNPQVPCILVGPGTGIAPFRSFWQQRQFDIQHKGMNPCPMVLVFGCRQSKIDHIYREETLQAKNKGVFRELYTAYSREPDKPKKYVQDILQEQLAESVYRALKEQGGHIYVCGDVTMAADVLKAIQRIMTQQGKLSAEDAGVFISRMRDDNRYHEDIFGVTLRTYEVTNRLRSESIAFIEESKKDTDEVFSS
Chain of Nitric oxide synthase, inducible (P35228 whole entry): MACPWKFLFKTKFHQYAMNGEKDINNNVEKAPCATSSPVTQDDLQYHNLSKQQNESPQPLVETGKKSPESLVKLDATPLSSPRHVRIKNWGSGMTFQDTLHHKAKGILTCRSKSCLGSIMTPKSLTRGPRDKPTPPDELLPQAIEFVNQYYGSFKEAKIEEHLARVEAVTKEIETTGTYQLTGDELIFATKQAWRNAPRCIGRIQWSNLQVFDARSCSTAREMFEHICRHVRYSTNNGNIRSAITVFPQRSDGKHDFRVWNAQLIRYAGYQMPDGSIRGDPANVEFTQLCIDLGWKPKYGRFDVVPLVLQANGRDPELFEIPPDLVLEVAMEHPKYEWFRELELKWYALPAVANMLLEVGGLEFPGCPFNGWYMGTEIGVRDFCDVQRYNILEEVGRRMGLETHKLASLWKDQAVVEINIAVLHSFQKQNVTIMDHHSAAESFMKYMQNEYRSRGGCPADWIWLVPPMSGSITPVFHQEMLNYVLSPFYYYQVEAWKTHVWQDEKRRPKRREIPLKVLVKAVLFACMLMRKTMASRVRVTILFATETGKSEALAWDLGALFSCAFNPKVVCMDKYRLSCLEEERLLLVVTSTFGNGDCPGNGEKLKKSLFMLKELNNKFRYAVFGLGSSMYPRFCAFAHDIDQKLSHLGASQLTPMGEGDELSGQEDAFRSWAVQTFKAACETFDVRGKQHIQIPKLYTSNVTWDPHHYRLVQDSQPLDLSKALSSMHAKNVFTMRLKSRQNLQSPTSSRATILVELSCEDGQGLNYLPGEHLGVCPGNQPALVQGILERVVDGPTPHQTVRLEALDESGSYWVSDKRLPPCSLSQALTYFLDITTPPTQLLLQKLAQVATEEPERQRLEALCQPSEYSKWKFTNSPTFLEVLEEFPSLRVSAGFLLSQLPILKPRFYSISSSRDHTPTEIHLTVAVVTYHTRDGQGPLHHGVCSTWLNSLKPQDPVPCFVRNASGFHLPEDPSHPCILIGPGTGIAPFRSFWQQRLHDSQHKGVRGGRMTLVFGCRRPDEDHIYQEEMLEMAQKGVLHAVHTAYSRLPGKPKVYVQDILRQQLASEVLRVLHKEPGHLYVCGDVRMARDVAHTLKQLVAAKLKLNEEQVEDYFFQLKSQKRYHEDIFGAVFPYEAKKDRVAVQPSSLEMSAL

Regarding `NC1=NCCC1`, the pIC50 in assay [1] was 4.03; in assay [4], 4.59; in assay [5] it was 4.70. Further, the values for the Selectivity in assay [2] and in assay [3] were 3.6 and 0.8, respectively.
The matching figures for `CC(=N)NCCCC[C@H](N)C(=O)O` [L-NIL]: 3.86, 5.34, 4.21, 30 and 13.
The matching figures for `NC1=NCCCCC1`: 4.80, 5.70, 5.46, 8 and 1.8.
On the same counts, the results for `NC1=NCCCN1` are 4.06, 4.60, 4.77, 3.5 and 0.7.
Consider `NC1=NCCCCCC1`, for which the negative-log IC50 (pIC50) in assay [1] was 4.23; in assay [4] it was 5.00; in assay [5], 5.00.
Consider `N/C1=N/CCCCCCC1`, for which the Selectivity in assay [2] amounted to 9.2; in assay [3], 0.7.
For `N=C1CCCCN1`, the results for the pIC50 in assay [1] and in assay [4] were 5.33 and 6.00, respectively.
`NC1=NCCCS1`: the values for the pIC50 in assay [1], in assay [4] and in assay [5] were 5.15, 5.54 and 5.49, respectively. Besides, the Selectivity in assay [2] amounted to 2.4; in assay [3], 1.1.
With `N=C1CCCCCCCN1`, the results for the pIC50 in assay [1], in assay [4] and in assay [5] were 4.05, 5.01 and 5.17, respectively.
Consider `N/C1=N/CCCCCC1`, for which the figures for the Selectivity in assay [2] and in assay [3] were 5.9 and 1, respectively.
With `NC1=NCCCO1`, the pIC50 in assay [1] is 5.09; in assay [4], 5.74; in assay [5] it was 5.43. Further, the Selectivity in assay [2] came to 4.6; in assay [3], 2.1.

What is called pIC50 is the IC50 on a negative log10 scale, so that one unit is a factor of ten. A low value points to a high IC50.
